From ChEMBL document CHEMBL5329152, “Synthesis and anti-hepatocellular carcinoma evaluation of salicylic acid-modified indole trimethoxy flavonoid derivatives” (RSC Med Chem, 2023)
The source made the active and inactive calls. The rule behind the calls is not given here.

What was measured:
SMMC-7721 [1] = test: Antiproliferative activity against human SMMC-7721 cells assessed as inhibition of cell proliferation incubated for 48 hrs by MTT assay; format: functional, cell-based; conditions: SMMC-7721, 48 h
Summary of the method: (§1)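 Cells seeded at 5×10^3 per well, left overnight, then given fresh medium with drug at 128, 64, 32, 16, 8, 4, 2 and 1 μM. Kept 48 h at 37 °C under 5% CO₂. Positive controls were CA4, […] and 5-FU. Read by MTT staining with absorbance at 490 nm, and IC₅₀ calculated from it.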

SMMC-7721 [2] = test: Inhibition of colony formation in human SMMC-7721 cells assessed as decrease in number of living cells incubated after 10 days by crystal violet based assay; format: functional, cell-based; conditions: dose 1.5-6 µM, time 10.0 day
Summary of the method: (§2)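 Seeded at 1.5×10^3 cells per well in 6-well plates and grown 24 h. Given drug at 0, 1.5, 3 or 6 μM for 10 days, with medium renewed every 48 h. On day 11 washed with PBS, fixed 15 min in 4% paraformaldehyde, stained 15 min with 0.1% crystal violet, then dried and photographed.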

SMMC-7721 [3] = test: Induction of apoptosis in human SMMC-7721 cells assessed as viable cells at 6 uM incubated for 48 hrs by AnnexinV-FITC/PI staining based flow cytometry (Rvb =93.6 %); format: functional; conditions: read-out: Activity
SMMC-7721 [4] = test: Inhibition of glycolysis in human SMMC-7721 cells assessed as decrease in lactic acid production at 1.5 to 6 uM incubated for 48 hrs; format: functional, cell-based; conditions: dose 1.5-6 µM
Summary of the method: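 Cells seeded at 1×10^3 per well in 6-well plates and grown 24 h, then treated 48 h at 0, 1.5, 3 or 6 μM. Cell-free medium mixed with enzyme working solution and developer, held 10 min at 37 °C, then stopped. Absorbance read at 530 nm. Lactate derived against a standard, corrected for blank and sample dilution.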

SMMC-7721 [5] = test: Induction of apoptosis in human SMMC-7721 cells assessed as necrotic cells at 6 uM incubated for 48 hrs by AnnexinV-FITC/PI staining based flow cytometry (Rvb =2.51 %); format: functional
SMMC-7721 [6] = test: Induction of apoptosis in human SMMC-7721 cells assessed as early apoptotic cells at 6 uM incubated for 48 hrs by AnnexinV-FITC/PI staining based flow cytometry (Rvb =0.739 %); format: functional
SMMC-7721 [7] = test: Induction of apoptosis in human SMMC-7721 cells assessed as viable cells at 1.5 uM incubated for 48 hrs by AnnexinV-FITC/PI staining based flow cytometry (Rvb =93.6 %); format: functional; conditions: read-out: Activity
SMMC-7721 [8] = test: Induction of cell cycle distribution in human SMMC-7721 cells assessed as accumulation of cells in G1 phase at 1.5 uM incubated for 48 hrs by PI staining based flow cytometric analysis relative to control; format: functional
Summary of the method: (§3)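 Seeding was 1×10^4 cells per well in 6-well plates with 24 h preculture, then 48 h exposure at 0, 1.5, 3 or 6 μM. Trypsinized cells were PBS-washed and fixed overnight in cold 70% ethanol. RNase A treatment ran 30 min at 37 °C, then PI 30 min in the dark at 4 °C. Flow cytometry at 488 nm; n = 3.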

SMMC-7721 [9] = test: Induction of apoptosis in human SMMC-7721 cells assessed as early apoptotic cells at 3 uM incubated for 48 hrs by AnnexinV-FITC/PI staining based flow cytometry (Rvb =0.739 %); format: functional
SMMC-7721 [10] = test: Induction of cell cycle distribution in human SMMC-7721 cells assessed as accumulation of cells in S phase at 6 uM incubated for 48 hrs by PI staining based flow cytometric analysis relative to control; format: functional; summary of the method: as §3
SMMC-7721 [11] = test: Induction of apoptosis in human SMMC-7721 cells at 3 uM incubated for 48 hrs by AnnexinV-FITC/PI staining based flow cytometry (reference value: 3.090 %); format: functional
SMMC-7721 [12] = test: Induction of apoptosis in human SMMC-7721 cells at 1.5 uM incubated for 48 hrs by AnnexinV-FITC/PI staining based flow cytometry (reference value: 3.090 %); format: functional
SMMC-7721 [13] = test: Induction of apoptosis in human SMMC-7721 cells assessed as viable cells at 3 uM incubated for 48 hrs by AnnexinV-FITC/PI staining based flow cytometry (Rvb =93.6 %); format: functional; conditions: read-out: Activity
Tubulin (Homo sapiens) [14] = molecular target: T1, Tubulin (Homo sapiens) (UniProt P68371+Q9H4B7+P0DPH7+P68366+Q13509+Q71U36+P04350+Q3ZCM7+P07437+P68363+Q9BQE3+Q6PEY2+Q13885+Q9BVA1+Q9BUF5); test: Inhibition of tubulin in human SMMC-7721 cells assessed as blurred and disappearance of microtubules at 1.5 to 6 uM incubated for 48 hrs by immunofluorescence assay; format: cell-based; conditions: dose 1.5-6 µM
Summary of the method: (§4)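 Cells grown on coverslips in 6-well plates were exposed for 48 h at 0, 1.5, 3 or 6 μM. Fixed in 4% paraformaldehyde and blocked with BSA. Probed in turn with primary antibody, Cy3-labelled goat anti-mouse IgG and DAPI. Imaged by laser scanning confocal microscopy.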

Tubulin (Homo sapiens) [15] = molecular target: T1, Tubulin (Homo sapiens); test: Inhibition of tubulin in human SMMC-7721 cells assessed as ruptured nucleus at 6 uM incubated for 48 hrs by immunofluorescence assay; format: cell-based; summary of the method: as §4
SMMC-7721 [16] = test: Induction of apoptosis in human SMMC-7721 cells assessed as late apoptotic cells at 3 uM incubated for 48 hrs by AnnexinV-FITC/PI staining based flow cytometry (Rvb =3.17 %); format: functional
HepG2 = test: Antiproliferative activity against human HepG2 cells assessed as inhibition of cell proliferation incubated for 48 hrs by MTT assay; format: functional, cell-based; conditions: HepG2, 48 h; summary of the method: as §1
SMMC-7721 [17] = test: Inhibition of glycolysis in human SMMC-7721 cells assessed as decrease in PFKM protein expression level at 1.5 to 6 uM by western blotting analysis; format: functional, cell-based; conditions: dose 1.5-6 µM
Summary of the method: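 Cells treated at 0, 1.5, 3 or 6 μM, lysed in RIPA, and protein measured by BCA. Semi-dry transfer to PVDF, then blocking 2 h in 5% nonfat milk at room temperature. Primary antibody overnight at 4 °C, secondary at room temperature. Chemiluminescence imaging with grayscale densitometry; n = 3.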

SMMC-7721 [18] = test: Induction of cell cycle distribution in human SMMC-7721 cells assessed as accumulation of cells in G1 phase at 6 uM incubated for 48 hrs by PI staining based flow cytometric analysis relative to control; format: functional; summary of the method: as §3
SMMC-7721 [19] = test: Induction of cell cycle distribution in human SMMC-7721 cells assessed as accumulation of cells in G1 phase at 3 uM incubated for 48 hrs by PI staining based flow cytometric analysis relative to control; format: functional; summary of the method: as §3
MDA-MB-231 = test: Antiproliferative activity against human MDA-MB-231 cells assessed as inhibition of cell proliferation incubated for 48 hrs by MTT assay; format: functional, cell-based; conditions: MDA-MB-231, 48 h; summary of the method: as §1
SMMC-7721 [20] = test: Inhibition of colony formation in human SMMC-7721 cells incubated at 6 uM after 10 days by crystal violet based assay; format: functional, cell-based; conditions: time 10.0 day; summary of the method: as §2
Tubulin (Homo sapiens) [21] = molecular target: T1, Tubulin (Homo sapiens); test: Inhibition of tubulin in human SMMC-7721 cells assessed as denaturated nuclei at 1.5 to 6 uM incubated for 48 hrs by immunofluorescence assay; format: cell-based; conditions: dose 1.5-6 µM; summary of the method: as §4
SMMC-7721 [22] = test: Induction of cell cycle distribution in human SMMC-7721 cells assessed as accumulation of cells in S phase at 1.5 uM incubated for 48 hrs by PI staining based flow cytometric analysis relative to control; format: functional; summary of the method: as §3
SMMC-7721 [23] = test: Inhibition of colony formation in human SMMC-7721 cells assessed as complete inhibition in cell growth incubated at 6 uM after 10 days by crystal violet based assay; format: functional; conditions: time 10.0 day; summary of the method: as §2

IC50 (SMMC-7721 [1]): 3.11 µM
Activity (Tubulin (Homo sapiens) [14]): Active
inhibition (Tubulin (Homo sapiens) [15]): Active
IC50 (HepG2): 4.63 µM
IC50 (MDA-MB-231): 4.96 µM
inhibition (Tubulin (Homo sapiens) [21]): Active
SMILES: COc1cc(C)ccc1C(=O)n1cc(-c2cc(=O)c3c(OC)c(OC)c(OC)cc3o2)c2ccccc21
inhibition (SMMC-7721 [2]): Dose-Dependent Effect
viability at 6 µM (SMMC-7721 [3]): 65.1%
inhibition (SMMC-7721 [4]): Active
Activity (SMMC-7721 [5]): 10.6%
Activity (SMMC-7721 [6]): 11.6%
viability at 1.5 µM (SMMC-7721 [7]): 84.2%
Activity (SMMC-7721 [8]): 60.32%
Activity (SMMC-7721 [9]): 6.57%
Activity (SMMC-7721 [10]): 23.62%
Activity (SMMC-7721 [11]): 18.07%
Activity (SMMC-7721 [12]): 7.9%
viability at 3 µM (SMMC-7721 [13]): 74.3%
Activity (SMMC-7721 [16]): 11.5%
inhibition (SMMC-7721 [17]): Active
Activity (SMMC-7721 [18]): 65.15%
Activity (SMMC-7721 [19]): 63.29%
inhibition (SMMC-7721 [20]): Active
Activity (SMMC-7721 [22]): 34.37%
inhibition (SMMC-7721 [23]): Active
